Screening data from PubChem BioAssay.
An excerpt weighted towards active compounds, which were near 2.5% of everything screened.
PHOSPHO1 inh: inhibitors of human PHOSPHO1 phosphatase. Q8TCT1. recombinant PHOSPHO1, absorbance phosphatase assay. inhibition, % at 13.3 µM. 290,000 tested, 1.1% active; in the data active = inhibition above about 60%
EP2 antag: blocks the human prostaglandin E2 receptor EP2. inhibition, % at 25 µM. AID 1422. C6 glioma cells expressing human EP2, cAMP TR-FRET; cells stimulated with saturating PGE2. 260,000 tested, 0.52% active. P43116;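 active = percent inhibition above 40 after rounding to a whole number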;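 also: rat C6 glioma host cells with rolipram phosphodiesterase inhibitor present; the protocol text gives 20 µM as final concentration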
TbHK1 inh: T. brucei hexokinase 1 inhibition; recombinant TbHK1, G6PDH-coupled NADH A340; inhibition, % at 10 µM; 220,000 tested, 0.11% active;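 active = inhibition of 50% or more in the single-dose primary screen; inactive = inhibition below 50%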
PfGluPho inh: PfG6PD (Plasmodium falciparum) enzyme inhibition. PfGluPho enzyme, NADPH resazurin-diaphorase fluorescence. inhibition, % at 20 µM. 350,000 tested, 0.78% active. AID 504690;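 active = inhibition reaching at least a set limit at 20 µM in the primary screen, cut at about 59% in these data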;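 also: 0% = DMSO wells with substrate and 100% = DMSO wells lacking glucose-6-phosphate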
HKDC1 inhibitor: inhibitors of human hexokinase HKDC1; inhibition, % at 20 µM; Q2TB90; AID 493160; 340,000 tested, 0.16% active; recombinant HKDC1, G6PDH/diaphorase resazurin coupled fluorescence;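 active = inhibition above about 35% when tested at 20 µM, limit read from the data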;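 also: plate controls were DMSO wells with enzyme for no effect and DMSO wells lacking enzyme for full effect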
Target sequence (Q2TB90 whole entry, looked up): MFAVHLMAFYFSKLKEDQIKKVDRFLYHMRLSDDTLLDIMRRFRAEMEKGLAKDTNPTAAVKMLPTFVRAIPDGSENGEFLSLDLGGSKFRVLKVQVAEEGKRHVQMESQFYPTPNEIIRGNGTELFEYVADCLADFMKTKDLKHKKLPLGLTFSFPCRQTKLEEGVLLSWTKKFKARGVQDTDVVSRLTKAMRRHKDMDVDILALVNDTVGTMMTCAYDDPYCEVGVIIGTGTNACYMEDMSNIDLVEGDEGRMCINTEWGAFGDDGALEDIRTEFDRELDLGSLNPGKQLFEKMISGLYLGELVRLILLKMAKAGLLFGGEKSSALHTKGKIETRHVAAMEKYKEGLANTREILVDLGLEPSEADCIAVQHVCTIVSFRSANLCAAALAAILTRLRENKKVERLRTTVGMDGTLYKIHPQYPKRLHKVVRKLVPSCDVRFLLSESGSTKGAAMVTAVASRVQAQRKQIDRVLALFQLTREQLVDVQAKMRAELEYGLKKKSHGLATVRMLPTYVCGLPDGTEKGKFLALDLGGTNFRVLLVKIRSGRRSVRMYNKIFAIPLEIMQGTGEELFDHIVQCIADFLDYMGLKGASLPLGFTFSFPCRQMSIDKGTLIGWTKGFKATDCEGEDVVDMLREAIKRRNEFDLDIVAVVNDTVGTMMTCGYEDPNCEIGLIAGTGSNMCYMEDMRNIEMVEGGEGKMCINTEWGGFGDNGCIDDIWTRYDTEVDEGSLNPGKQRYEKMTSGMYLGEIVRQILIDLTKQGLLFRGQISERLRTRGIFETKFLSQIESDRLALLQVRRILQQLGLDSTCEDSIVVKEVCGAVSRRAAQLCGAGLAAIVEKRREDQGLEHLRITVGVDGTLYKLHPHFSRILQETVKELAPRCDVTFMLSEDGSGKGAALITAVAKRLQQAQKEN
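Assay system: recombinant HKDC1 hexokinase; detection: coupled resazurin fluorescence, excitation 525 nm, emission 613 nm; benchmarks: DMSO-plus-enzyme-mix negative control, buffer-substituted positive control; compound dosing: single 20 µM dose; schedule: 90 min at room temperature in dark; also added: glucose plus 1 mM ATP as hexokinase substrates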
EP2 mod: modulates human prostaglandin E2 receptor EP2 signaling; P43116; EP2-expressing cells, cAMP HTRF FRET, PGE2 co-stimulation; induction, % at 25 µM; 260,000 tested, 0.83% active; AID 940;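 active = compounds whose cAMP rise, as percent of the full-agonist control response, exceeds 60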;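 also: rat C6 glioma line stably carrying human EP2 under a CMV promoter; the protocol text gives 20 µM as final concentration; 100% = response of wells given 1 µM PGE2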
* = called active by the depositor.

COC(=O)Cn1c2ccc(Cl)cc2c2nc(C)sc21 was read as PHOSPHO1 inh -12.7, EP2 antag 8.9, TbHK1 inh -2.1, PfGluPho inh 12.6, HKDC1 inhibitor -34.5 and EP2 mod -19.2.
`Cc1nc(S(=O)(=O)NC2CCCCC2)c(C#N)c(C)c1Cl` gave PHOSPHO1 inh 23.5, TbHK1 inh 1.3, PfGluPho inh 3.1, HKDC1 inhibitor 0.3 and EP2 mod 15.1.
CCCn1c(SCC(=O)c2cc(C)ccc2C)n[nH]c1=O was read as PHOSPHO1 inh 94.5*, EP2 antag 14.2, TbHK1 inh -2.2, PfGluPho inh 31.1, HKDC1 inhibitor -8.6 and EP2 mod 18.5.
CCN(CC)C(=O)CSc1nnc(-c2ccccc2)n1-c1ccccc1 was read as PHOSPHO1 inh 81.6*, EP2 antag 12.1, TbHK1 inh 7.4, PfGluPho inh -6.0, HKDC1 inhibitor -3.5 and EP2 mod 7.7.
`CCOc1cc(NC(=O)c2cccs2)c(OCC)cc1NC(C)=O` gave EP2 antag 10.3 and EP2 mod 5.0.
Screening COc1ccc(C2=NOC(C(=O)NCc3ccccn3)C2)cc1 (stereo not drawn) returned PHOSPHO1 inh 3.2, EP2 antag 4.1, TbHK1 inh 26.1, PfGluPho inh -3.4, HKDC1 inhibitor -2.5 and EP2 mod -13.1.
NNC(=O)C(=O)N1CCCC1 was read as EP2 antag 8.4 and EP2 mod 9.3.
`Cc1ccc(NC(=S)NNC(=O)Nc2ccccc2)cc1` gave PHOSPHO1 inh -85.8, EP2 antag 8.6, TbHK1 inh 0.6, PfGluPho inh 16.1, HKDC1 inhibitor -6.0 and EP2 mod -14.2.
For Cc1ccc(NCc2nc3ccccc3n2C)cc1C the results were PHOSPHO1 inh 60.0*, PfGluPho inh 29.0 and HKDC1 inhibitor -3.6.
O=C(NC1CCCCC1)C(c1cccs1)N(C(=O)C(F)(F)F)c1ccccc1 (stereo not drawn) was read as PHOSPHO1 inh -1.2, EP2 antag 7.9, TbHK1 inh -0.5, PfGluPho inh -6.4, HKDC1 inhibitor -6.8 and EP2 mod 22.4.
For O=C(CSc1nc(-c2ccc(F)cc2)nc2c1Cc1ccccc1O2)Nc1cccc(C(=O)O)c1 the results were PHOSPHO1 inh -98.5, EP2 antag 0.5, TbHK1 inh 19.1, PfGluPho inh -39.2, HKDC1 inhibitor 56.9* and EP2 mod 16.2.
CC(C)Sc1nc2c(c(=O)[nH]c(=O)n2C)n1Cc1ccc(Cl)cc1 was read as PHOSPHO1 inh 83.5*, EP2 antag 8.9, TbHK1 inh 2.1, PfGluPho inh 54.0, HKDC1 inhibitor -1.6 and EP2 mod 55.2.
`CN(C)c1ccc(NC(=O)CSc2ncnc3sc4c(c23)CCCC4)cc1` gave EP2 antag 16.9 and EP2 mod -18.1.
Screening CCOC(=O)CC1C(=O)NCCN1Cc1cccs1 (stereo not drawn) returned PHOSPHO1 inh 64.3*, EP2 antag 6.8, TbHK1 inh 0.5, PfGluPho inh -7.2, HKDC1 inhibitor -2.6 and EP2 mod 24.6.
`Oc1cccc(/C=N/N(Cc2ccccc2)c2ccccc2)c1` gave PHOSPHO1 inh 35.9, EP2 antag 20.3, TbHK1 inh -7.0, PfGluPho inh 3.2, HKDC1 inhibitor 4.5 and EP2 mod 51.9.
CNc1nc(-c2c[nH]c3ccccc23)cs1 was read as PHOSPHO1 inh 99.8*, EP2 antag 6.1, TbHK1 inh -5.0, PfGluPho inh 8.6, HKDC1 inhibitor -10.1 and EP2 mod -43.2.
N#CCSc1ncnc2ccccc12 was read as PHOSPHO1 inh 12.7, EP2 antag 5.0, TbHK1 inh 1.8, PfGluPho inh -4.8, HKDC1 inhibitor -9.4 and EP2 mod 8.7.
For CC(=O)c1ccc(Oc2cc(C)nc(NCc3ccccc3)n2)cc1 the results were PHOSPHO1 inh 8.9, EP2 antag 6.7, TbHK1 inh 2.3, PfGluPho inh 4.0, HKDC1 inhibitor -4.0 and EP2 mod 14.9.
`COc1ccc(CCNC(=O)c2ccc(-c3ccc([N+](=O)[O-])cc3Cl)o2)cc1OC` gave PHOSPHO1 inh -9.7, EP2 antag 13.7, TbHK1 inh -20.6, PfGluPho inh 31.3, HKDC1 inhibitor 26.3 and EP2 mod -9.5.
Cc1ccc(N(C(=O)C(F)(F)F)C(C(=O)NC2CCCCC2)c2cccs2)cc1C (stereo not drawn) was read as PHOSPHO1 inh 60.5*, EP2 antag 12.3, TbHK1 inh 12.4, PfGluPho inh 4.3, HKDC1 inhibitor 1.3 and EP2 mod 1.9.
`O=C1[C@@H]2[C@H](C(=O)N1CN1CCSCC1)[C@H]1[C@@H]3C=C[C@@H]([C@@H]4C(=O)N(CN5CCSCC5)C(=O)[C@@H]34)[C@@H]21` gave EP2 antag 45.2* and EP2 mod 14.6.
`CC(=O)c1cc(C(=O)NC2(c3cccc(F)c3)CCCC2)cs1` gave EP2 antag 6.0 and EP2 mod -3.3.
O=C(Cn1nc(-c2cc3c(s2)CCC3)oc1=O)NC1CCCC1 was read as EP2 antag 8.1 and EP2 mod -68.4.
CC1(C)Cc2c(c(N3CCCC3)nc3sc4c(N5CCOCC5)ncnc4c23)CO1 was read as EP2 antag 3.9 and EP2 mod 72.9*.
Screening CCn1nc([N+](=O)[O-])c2c(-c3nc4ccccc4o3)c(N)n(CCCOC)c2c1=O returned PHOSPHO1 inh 95.9*, EP2 antag 8.3, TbHK1 inh -7.8, PfGluPho inh 1.9, HKDC1 inhibitor 14.2 and EP2 mod -11.0.
`CCN(CC)c1ccc2cc(-c3nc4ccccc4n3C)c(=O)oc2c1` gave PHOSPHO1 inh -1.3, EP2 antag 5.3, TbHK1 inh -3.7, PfGluPho inh 1.9, HKDC1 inhibitor -2.3 and EP2 mod -41.4.
`COc1ccccc1NC(=O)CN1C(=O)C(C)(C)Oc2ccc(C(=O)NC3CCCC3)cc21` gave EP2 antag 7.5 and EP2 mod 31.1.
`O=C(CSc1nc2ccccc2nc1SCC(=O)N1CCCCC1)N1CCCCC1` gave PHOSPHO1 inh 71.1*, TbHK1 inh -5.1, PfGluPho inh 11.4, HKDC1 inhibitor 11.2 and EP2 mod 31.7.
Screening CC(=O)CSc1ncnc2c1oc1ccccc12 returned PHOSPHO1 inh -3.5, EP2 antag 15.5, TbHK1 inh -2.5, PfGluPho inh -7.7, HKDC1 inhibitor -8.7 and EP2 mod 62.5*.
Screening CCn1nnc(NC(=O)c2cc(OC)c(OC)c(OC)c2)n1 returned EP2 antag 3.3 and EP2 mod -8.2.
For CCc1c(O)nc(SCC(=O)Nc2ccc(C(C)C)cc2)[nH]c1=O the results were EP2 antag 9.1 and EP2 mod 2.6.
Screening COc1ccccc1C(=O)C1CCCN(Cc2cccc3nccnc23)C1 (stereo not drawn) returned PHOSPHO1 inh 60.1*, EP2 antag 8.7, TbHK1 inh -2.0, PfGluPho inh 6.9, HKDC1 inhibitor -3.6 and EP2 mod -28.2.
